Results reported in BindingDB's records for doi:10.1016/j.ejmech.2014.12.041 (Jagiellonian University Medical College, 2015).

Columns and labels:
[1] = molecular target: T1, 5-hydroxytryptamine receptor 1A (Homo sapiens, UniProt P08908); assay: Antagonist activity at human 5HT1A receptor expressed in HEK293 cells assessed as inhibition of serotonin-induced cAMP concentration at 10^-6 M by adenylate cyclase activity based HTRF assay relative to control
T1 sequence (P08908 whole entry): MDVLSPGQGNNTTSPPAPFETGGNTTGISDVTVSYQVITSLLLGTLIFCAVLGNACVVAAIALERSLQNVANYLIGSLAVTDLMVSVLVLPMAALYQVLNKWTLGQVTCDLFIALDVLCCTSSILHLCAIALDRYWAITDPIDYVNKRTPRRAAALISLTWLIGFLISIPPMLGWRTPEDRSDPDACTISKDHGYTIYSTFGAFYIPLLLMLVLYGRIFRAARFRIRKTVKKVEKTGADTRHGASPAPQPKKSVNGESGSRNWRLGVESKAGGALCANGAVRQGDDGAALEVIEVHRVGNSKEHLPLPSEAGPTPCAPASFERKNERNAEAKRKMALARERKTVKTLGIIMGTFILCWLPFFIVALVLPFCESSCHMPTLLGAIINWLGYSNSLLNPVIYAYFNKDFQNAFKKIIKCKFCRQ
In short: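 Human 5-HT1A in HEK-293 cells and human 5-HT7 in CHO cells, per the text. Compounds were tested at a single 10^-6 M concentration, in duplicate. Read-out was % inhibition of the control agonist cAMP response, measured by HTRF against the maximal effect of 300 nM serotonin. Reference antagonists were methiothepin (5-HT7) and WAY-100635 (5-HT1A).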

[2] = molecular target: 5-hydroxytryptamine receptor 7 (Homo sapiens, UniProt P34969); assay: Antagonist activity at human 5HT7 receptor expressed in HEK293 cells assessed as inhibition of serotonin-induced cAMP concentration at 10^-6 M by adenylate cyclase activity based HTRF assay relative to control
Chain of 5-hydroxytryptamine receptor 7 (P34969 whole entry): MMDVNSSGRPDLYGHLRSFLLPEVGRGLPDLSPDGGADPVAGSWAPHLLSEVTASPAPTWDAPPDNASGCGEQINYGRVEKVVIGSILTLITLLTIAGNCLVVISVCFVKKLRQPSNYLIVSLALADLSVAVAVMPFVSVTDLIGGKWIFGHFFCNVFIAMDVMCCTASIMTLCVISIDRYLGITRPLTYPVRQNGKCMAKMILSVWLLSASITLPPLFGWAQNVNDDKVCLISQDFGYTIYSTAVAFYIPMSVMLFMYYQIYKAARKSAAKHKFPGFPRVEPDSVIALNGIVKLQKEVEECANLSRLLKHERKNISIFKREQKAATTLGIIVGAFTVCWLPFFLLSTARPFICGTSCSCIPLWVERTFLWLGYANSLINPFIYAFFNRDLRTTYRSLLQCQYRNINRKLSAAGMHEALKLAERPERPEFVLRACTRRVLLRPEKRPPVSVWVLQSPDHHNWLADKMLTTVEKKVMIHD

Inhibition [1] [%] | Inhibition [2] [%] | SMILES
98 |  | CSc1ccccc1N1CCN(CCCCCC(=O)N2Cc3ccccc3C[C@H]2C(N)=O)CC1
 | 94 | NC(=O)[C@@H]1Cc2ccccc2CN1C(=O)CCCCN1CCN(c2ccccc2-c2ccccc2)CC1
100 |  | CC(C)c1ccccc1N1CCN(CCCCCCC(=O)N2CCC[C@H]2C(=O)N2CCCCC2)CC1
 | 91 | O=C([C@@H]1CCCN1C(=O)CCCCN1CCN(c2ccccc2-c2ccccc2)CC1)N1CCCCC1
